{"source": "ChEMBL document CHEMBL1121528", "about": "“Synthesis and pharmacology of 8-amino-3-(cyclopropylmethyl)-1,2,3,4,5,6-hexahydro-cis-6,11-dimethyl-2,6-methano-3-benzazocine and related compounds” (1980)", "key": {"Mus musculus [1]": {"system": "Mus musculus", "experiment": "Effective dose required for its agonist activity in mouse by acetylcholine writhing test after sc administration", "type": "functional", "summary_of_the_method": "(§1)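 Agonist (analgesic) screens: modified D'Amour-Smith tail-flick, phenylquinone-induced writhing, acetylcholine-induced writhing (mouse), and rat bradykinin test. Compounds given sc or po.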"}, "Rattus norvegicus [2]": {"system": "Rattus norvegicus", "experiment": "Analgesic dose required for its phenazocine antagonistic activity in rat after peroral administration", "type": "functional", "summary_of_the_method": "(§2)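 Narcotic antagonist activity in rats by the Harris–Pierson tail-flick procedure against phenazocine, with compounds given orally. AD50 reported in mg/kg with 95% confidence limits, calculated as free base.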"}, "Mus musculus [3]": {"system": "Mus musculus", "experiment": "Effective dose required for its agonist activity in mouse by phenylquinone test after sc administration", "type": "functional", "summary_of_the_method": "as §1"}, "Mus musculus [4]": {"system": "Mus musculus", "experiment": "Effective dose required for its agonist activity in phenylquinone test after po administration", "type": "functional", "summary_of_the_method": "as §1"}, "Rattus norvegicus [5]": {"system": "Rattus norvegicus", "experiment": "Analgesic dose required for its narcotic activity in Phenazocine after peroral administration", "type": "functional"}, "Rattus norvegicus [6]": {"system": "Rattus norvegicus", "experiment": "Analgesic dose required for its narcotic activity in Phenazocine after sc administration", "type": "functional"}, "Rattus norvegicus [7]": {"system": "Rattus norvegicus", "experiment": "Analgesic dose required for its narcotic activity in meperidine after peroral administration", "type": "functional"}, "Rattus norvegicus [8]": {"system": "Rattus norvegicus", "experiment": "Analgesic dose required for its narcotic activity in meperidine after sc administration", "type": "functional"}, "Rattus norvegicus [9]": {"system": "Rattus norvegicus", "experiment": "Analgesic dose required for its narcotic activity in morphine after sc administration", "type": "functional"}, "Rattus norvegicus [10]": {"system": "Rattus norvegicus", "experiment": "Analgesic dose required for its narcotic activity morphine after peroral administration", "type": "functional"}, "Rattus norvegicus [11]": {"system": "Rattus norvegicus", "experiment": "Effective dose required for its agonist activity in rat bradykinin test after po administration", "type": "functional", "summary_of_the_method": "as §1"}, "Rattus norvegicus [12]": {"system": "Rattus norvegicus", "experiment": "Effective dose required for its agonist activity in rat tail flick test after sc administration; I = inactive", "type": "functional, organism-based", "summary_of_the_method": "as §1"}, "Rattus norvegicus [13]": {"system": "Rattus norvegicus", "experiment": "Effective dose required for its agonist activity in bradykinin test after sc administration", "type": "functional", "summary_of_the_method": "as §1"}, "Rattus norvegicus [14]": {"system": "Rattus norvegicus", "experiment": "Analgesic dose required for its phenazocine antagonistic activity in rat after peroral administration; I = inactive at 40", "type": "functional, organism-based", "summary_of_the_method": "as §2"}, "Rattus norvegicus [15]": {"system": "Rattus norvegicus", "experiment": "analgesic dose required for its phenazocine antagonistic activity in rat after peroral administration; I = inactive", "type": "functional, organism-based", "summary_of_the_method": "as §2"}, "Mus musculus [16]": {"system": "Mus musculus", "experiment": "Effective dose required for its agonist activity in acetylcholine test after po administration", "type": "functional", "summary_of_the_method": "as §1"}, "Mus musculus [17]": {"system": "Mus musculus", "experiment": "Effective dose required for its agonist activity in acetylcholine test after sc administration", "type": "functional", "summary_of_the_method": "as §1"}, "Rattus norvegicus [18]": {"system": "Rattus norvegicus", "experiment": "Analgesic dose required for its narcotic activity in Phenazocine after po administration", "type": "functional"}, "Rattus norvegicus [19]": {"system": "Rattus norvegicus", "experiment": "Analgesic dose required for its narcotic activity in meperidine after po administration", "type": "functional"}, "Rattus norvegicus [20]": {"species_on_record": "Rattus norvegicus", "experiment": "Analgesic dose required for its narcotic activity in morphine", "type": "functional"}, "Rattus norvegicus [21]": {"system": "Rattus norvegicus", "experiment": "Analgesic dose required for its narcotic activity morphine after po administration", "type": "functional"}, "Rattus norvegicus [22]": {"system": "Rattus norvegicus", "experiment": "Effective dose required for its agonist activity in rat bradykinin test after sc administration", "type": "functional", "summary_of_the_method": "as §1"}, "Rattus norvegicus [23]": {"system": "Rattus norvegicus", "experiment": "Analgesic dose required for its phenazocine antagonistic activity in rat after peroral administration; ? = Questionable activity", "type": "functional, organism-based", "summary_of_the_method": "as §2"}, "Mus musculus [24]": {"system": "Mus musculus", "experiment": "Effective dose required for its agonist activity in Phenylquinone writhing test after sc administration", "type": "functional", "summary_of_the_method": "as §1"}, "Rattus norvegicus [25]": {"species_on_record": "Rattus norvegicus", "experiment": "Tested for peroral analgesic dose required for its narcotic activity in meperidine", "type": "functional"}}, "note": "Calls of active or inactive are those of the source. No cut-off for these calls is given here."}
{"smiles": "CCCN1CC[C@]2(C)c3cc(N)ccc3CC1[C@@H]2C", "values": [{"measurement": "ED50", "setting": "Mus musculus [1]", "value": 5.6, "unit": "mg/kg"}, {"measurement": "AD50", "setting": "Rattus norvegicus [2]", "value": 2, "unit": "mg/kg"}]}
{"smiles": "C[C@H]1C2Cc3ccc(NCc4ccccc4)cc3[C@@]1(C)CCN2CC1CC1", "values": [{"measurement": "AD50", "setting": "Rattus norvegicus [2]", "value": 1, "unit": "mg/kg"}]}
{"smiles": "C[C@H]1[C@H]2Cc3ccc(O)cc3[C@]1(C)CCN2CC1CC1", "note": "[CYCLAZOCINE]", "values": [{"measurement": "ED50", "setting": "Mus musculus [3]", "value": 0.04, "unit": "mg/kg"}, {"measurement": "ED50", "setting": "Mus musculus [4]", "value": 3.6, "unit": "mg/kg"}, {"measurement": "AD50", "setting": "Rattus norvegicus [5]", "value": 3.1, "unit": "mg/kg"}, {"measurement": "AD50", "setting": "Rattus norvegicus [6]", "value": 0.028, "unit": "mg/kg"}, {"measurement": "AD50", "setting": "Rattus norvegicus [7]", "value": 4.2, "unit": "mg/kg"}, {"measurement": "AD50", "setting": "Rattus norvegicus [8]", "value": 0.019, "unit": "mg/kg"}, {"measurement": "AD50", "setting": "Rattus norvegicus [9]", "value": 0.029, "unit": "mg/kg"}, {"measurement": "AD50", "setting": "Rattus norvegicus [10]", "value": 4.3, "unit": "mg/kg"}, {"measurement": "ED50", "setting": "Rattus norvegicus [11]", "value": 3.7, "unit": "mg/kg"}, {"measurement": "ED50", "setting": "Rattus norvegicus [12]", "value": "inactive"}, {"measurement": "ED50", "setting": "Rattus norvegicus [13]", "value": 0.04, "unit": "mg/kg"}]}
{"smiles": "CCCCNc1ccc2c(c1)[C@@]1(C)CCN(CC3CC3)C(C2)[C@@H]1C", "values": [{"measurement": "ED50", "setting": "Mus musculus [1]", "value": 1, "unit": "mg/kg"}, {"measurement": "AD50", "setting": "Rattus norvegicus [14]", "value": "inactive"}]}
{"smiles": "C[C@H]1C2Cc3ccc(N(C)C)cc3[C@@]1(C)CCN2CC1CC1", "values": [{"measurement": "ED50", "setting": "Mus musculus [1]", "value": 0.79, "unit": "mg/kg"}]}
{"smiles": "C=CCN1CC[C@]2(C)c3cc(N)ccc3CC1[C@@H]2C", "values": [{"measurement": "ED50", "setting": "Mus musculus [1]", "value": 2.5, "unit": "mg/kg"}, {"measurement": "AD50", "setting": "Rattus norvegicus [2]", "value": 1.5, "unit": "mg/kg"}]}
{"smiles": "C[C@H]1C2Cc3ccc(N)cc3[C@@]1(C)CCN2", "values": [{"measurement": "ED50", "setting": "Mus musculus [1]", "value": 6.1, "unit": "mg/kg"}, {"measurement": "AD50", "setting": "Rattus norvegicus [15]", "value": "inactive"}]}
{"smiles": "C[C@H]1C2Cc3ccc(NCC4CC4)cc3[C@@]1(C)CCN2CC1CC1.Cl", "values": [{"measurement": "ED50", "setting": "Mus musculus [1]", "value": 0.7, "unit": "mg/kg"}, {"measurement": "AD50", "setting": "Rattus norvegicus [2]", "value": 8, "unit": "mg/kg"}]}
{"smiles": "C[C@H]1C2Cc3ccc(N)cc3[C@@]1(C)CCN2CC1CC1", "values": [{"measurement": "ED50", "setting": "Mus musculus [16]", "value": 3.2, "unit": "mg/kg"}, {"measurement": "ED50", "setting": "Mus musculus [17]", "value": 0.8, "unit": "mg/kg"}, {"measurement": "ED50", "setting": "Mus musculus [3]", "value": 1.4, "unit": "mg/kg"}, {"measurement": "ED50", "setting": "Mus musculus [4]", "value": 7.2, "unit": "mg/kg"}, {"measurement": "AD50", "setting": "Rattus norvegicus [18]", "value": 10, "unit": "mg/kg"}, {"measurement": "AD50", "setting": "Rattus norvegicus [6]", "value": 2.7, "unit": "mg/kg"}, {"measurement": "AD50", "setting": "Rattus norvegicus [19]", "value": 8.8, "unit": "mg/kg"}, {"measurement": "AD50", "setting": "Rattus norvegicus [8]", "value": 2, "unit": "mg/kg"}, {"measurement": "AD50", "setting": "Rattus norvegicus [20]", "value": 3.7, "unit": "mg/kg"}, {"measurement": "AD50", "setting": "Rattus norvegicus [21]", "value": 15, "unit": "mg/kg"}, {"measurement": "ED50", "setting": "Rattus norvegicus [11]", "value": 8.1, "unit": "mg/kg"}, {"measurement": "ED50", "setting": "Rattus norvegicus [22]", "value": 1.2, "unit": "mg/kg"}, {"measurement": "ED50", "setting": "Rattus norvegicus [12]", "value": "inactive"}]}
{"smiles": "CCCNc1ccc2c(c1)[C@@]1(C)CCN(CC3CC3)C(C2)[C@@H]1C", "values": [{"measurement": "ED50", "setting": "Mus musculus [1]", "value": 1.2, "unit": "mg/kg"}, {"measurement": "AD50", "setting": "Rattus norvegicus [23]", "value": "Questionable activity"}]}
{"smiles": "CC(C)=CCN1CC[C@]2(C)c3cc(O)ccc3C[C@H]1[C@H]2C", "note": "[(+)-PENTAZOCINE]", "values": [{"measurement": "ED50", "setting": "Mus musculus [3]", "value": 3.8, "unit": "mg/kg"}, {"measurement": "ED50", "setting": "Mus musculus [4]", "value": 95, "unit": "mg/kg"}, {"measurement": "AD50", "setting": "Rattus norvegicus [18]", "value": 76, "unit": "mg/kg"}, {"measurement": "AD50", "setting": "Rattus norvegicus [6]", "value": 6.3, "unit": "mg/kg"}, {"measurement": "AD50", "setting": "Rattus norvegicus [19]", "value": 68, "unit": "mg/kg"}, {"measurement": "AD50", "setting": "Rattus norvegicus [8]", "value": 3.9, "unit": "mg/kg"}, {"measurement": "AD50", "setting": "Rattus norvegicus [9]", "value": 9, "unit": "mg/kg"}, {"measurement": "AD50", "setting": "Rattus norvegicus [21]", "value": 140, "unit": "mg/kg"}, {"measurement": "Protection", "setting": "Rattus norvegicus [11]", "value": 40, "unit": "mg/kg"}, {"measurement": "ED50", "setting": "Rattus norvegicus [22]", "value": 2.6, "unit": "mg/kg"}, {"measurement": "ED50", "setting": "Rattus norvegicus [12]", "value": "inactive"}]}
{"smiles": "CC(C)CN1CC[C@]2(C)c3cc(N)ccc3CC1[C@@H]2C", "values": [{"measurement": "ED50", "setting": "Mus musculus [1]", "value": 1.5, "unit": "mg/kg"}, {"measurement": "AD50", "setting": "Rattus norvegicus [2]", "value": 9.4, "unit": "mg/kg"}]}
{"smiles": "C[C@H]1C2Cc3ccc([N+](=O)[O-])cc3[C@@]1(C)CCN2CC1CC1.Cl", "values": [{"measurement": "ED50", "setting": "Mus musculus [24]", "value": 24, "unit": "mg/kg"}, {"measurement": "AD50", "setting": "Rattus norvegicus [25]", "value": 9.6, "unit": "mg/kg"}]}
{"smiles": "CCNc1ccc2c(c1)[C@@]1(C)CCN(CC3CC3)C(C2)[C@@H]1C", "values": [{"measurement": "ED50", "setting": "Mus musculus [1]", "value": 1.3, "unit": "mg/kg"}, {"measurement": "AD50", "setting": "Rattus norvegicus [14]", "value": "inactive"}]}
{"smiles": "CNc1ccc2c(c1)[C@@]1(C)CCN(CC3CC3)C(C2)[C@@H]1C", "values": [{"measurement": "ED50", "setting": "Mus musculus [1]", "value": 0.44, "unit": "mg/kg"}, {"measurement": "AD50", "setting": "Rattus norvegicus [2]", "value": 1.35, "unit": "mg/kg"}]}
